Rows were chosen to be rich in hits. Some 3.5% of all compounds tested hit in one or more screens of this group.
MrgX1 PAM – positive allosteric modulators of MrgX1, primary screen, HEK293 cells, Fluo-4 calcium flux. Mas-related G-protein coupled receptor member X1 (Homo sapiens), Q96LB2. FDSS; hits give high values. B-score at 10 µM. 310,000 tested, 0.63% active;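 active = plate-corrected calcium response at least 3 library SD above typical, normal starting fluorescence, not activating the receptor alone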;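 note: compound read alongside a low EC10 to EC30 dose of BAM8-22 agonist; peak minus trough fluorescence over baseline measured at the second addition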
Target sequence (Q96LB2 whole entry, looked up): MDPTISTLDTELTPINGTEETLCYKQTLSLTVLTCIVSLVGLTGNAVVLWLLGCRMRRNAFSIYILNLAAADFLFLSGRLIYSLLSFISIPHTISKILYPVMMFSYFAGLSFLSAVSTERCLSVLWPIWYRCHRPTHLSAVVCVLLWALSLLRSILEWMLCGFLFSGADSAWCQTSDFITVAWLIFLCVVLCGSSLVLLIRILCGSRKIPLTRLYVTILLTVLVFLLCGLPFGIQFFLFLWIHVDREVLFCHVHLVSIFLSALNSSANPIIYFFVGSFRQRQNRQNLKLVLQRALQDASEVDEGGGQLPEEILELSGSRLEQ
RGS4 block – RGS4 inhibitors, primary screen, cell-based, HEK293 M3R inducible RGS4, calcium flux. Regulator of G-protein signaling 4 (Homo sapiens), P49798. Fluo-4 calcium flux; hits give high values; triggered by carbachol at its EC20. B-score at 10 µM. 310,000 tested, 0.45% active;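 active = B-score, a plate-corrected calcium signal, over three deviations above library mean, with baseline fluorescence within five deviations of library mean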;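 note: RGS4 expression induced by doxycycline in cells with stable M3 receptor; B-score is computed from the integrated fluorescence ratio over baseline after carbachol; higher B-score means a larger calcium signal and so more RGS4 inhibition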
RGS4 act – RGS4 potentiators or activators, primary screen, cell-based, HEK293 M3R inducible RGS4, calcium flux | carbachol calcium flux Fluo4; hits give low values | B-score at 10 µM | 310,000 tested, 0.92% active | AID 463111, 2010;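 active = B-score of the integrated calcium signal more than 4 SD below the library mean, with starting fluorescence not abnormally high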;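 note: negative B-score means reduced calcium response which marks RGS4 activation or potentiation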
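Material: Inducible-RGS4 HEK293 cells carrying M3 receptor; also added: carbachol at ECmax as muscarinic agonist stimulus; incubation: compound preincubation 20 min at room temperature before agonist; signal: Fluo4-AM (2 µM) calcium-flux fluorescence, kinetic read; measure: integrated calcium ratio converted to B score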
MrgX1 antag – antagonists of human MrgX1 receptor, primary screen, HEK293 cells, Fluo-4 calcium flux. 310,000 tested, 1.3% active. AID 588676, 2011. BAM8-22 antagonism; hits give low values. B-score at 10 µM. Mas-related G-protein coupled receptor member X1 (Homo sapiens), Q96LB2;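 active = calcium-response B-score plate-corrected more than 3 library SD below zero, starting fluorescence within 5 deviations, no agonist response on first addition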;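 note: peak minus trough fluorescence over baseline after final BAM8-22 challenge near maximal dose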
MrgX1 ag – agonists of human MrgX1 receptor, primary screen, HEK293 cells, Fluo-4 calcium flux; 310,000 tested, 0.44% active; Fluo-4 calcium fluorescence, agonist mode; hits give high values; AID 588627, 2011; B-score at 10 µM;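 active = calcium response B-score plate-corrected fluorescence ratio at least 3 library SD, with starting fluorescence B-score inside 5 SD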
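System – MrgX1-expressing HEK293 cells · Incubation – cells plated overnight, dye loaded 0.5 h 37 °C, 0.5 h room temperature · Technique – kinetic Fluo-4 NW fluorescence of intracellular calcium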
Of the large screens only hits and unclear results are named; the others gave an inactive call.

COc1ccc(C(=O)N/N=C(/C)c2cccc(NC(=O)c3ccncc3)c2)cc1OC	RGS4 act -7
COC(=O)c1nc2cc3c(cc2c(C)c1C(=O)OC)OCO3	none
CCOC(=O)C1=C(Cc2ccc(C)cc2)C(=O)c2ccccc2C1=O	MrgX1 ag 86
Cc1nn(-c2ccccc2)c(Cl)c1/C=N/NC(=O)OC(C)(C)C	RGS4 act -8
O=C(c1nn(Cc2ccccc2)c(=O)c2ccccc12)N1CCN(c2ccccn2)CC1	none
COC(=O)c1[nH]nc(-c2ccccc2)c1-c1ccccc1	none
CC(=O)Nc1ccc(NC(=O)C(C)OC(=O)CCCOc2ccc(Cl)cc2C)cc1 (configuration not stated)	MrgX1 antag -7.8
CC1(C)C=Cc2cc(-c3coc4cc(O)cc(O)c4c3=O)cc(O)c2O1	MrgX1 antag -5.25
CCOc1ncccc1C(=O)Nc1cccc(C(=O)Nc2cccc(S(=O)(=O)CCO)c2)c1	MrgX1 antag -5.3
c1ccc(Cc2ccc(OCCCNC3CCCC3)cc2)cc1	RGS4 act -12
O=C(C1CCN(c2nnc(-n3cccc3)s2)CC1)N1CCN(Cc2ccc3c(c2)OCO3)CC1	none
C=C1C(=O)O[C@H]2[C@H]1[C@@H](O)CC(=C)[C@@H]1CC(=O)[C@@H](C)[C@H]21	RGS4 block 6.7
CCC(C)N(C(=O)CSc1nnc(C)n1C)C1CCS(=O)(=O)C1 (configuration not stated)	none
N#Cc1ccc(-c2nc3cc(Cl)ccc3c(=O)n2O)cc1	none
O=C(NNS(=O)(=O)c1ccccc1Cl)c1nn(-c2ccc(F)cc2)ccc1=O	none
Cc1ccc([N+](=O)[O-])cc1S(=O)(=O)Nc1ccc(N2CCOCC2)cc1	none
CN(Cc1ccccc1)CC1CCCN(CCc2ccccc2F)C1 (configuration not stated)	none
CCN(CC)c1ccc(/C=C2/C(=O)c3ccc(C(=O)O)cc3C2=O)cc1	none (no result: RGS4 block, RGS4 act)
CCn1c(CC(=O)Nc2ccccc2C)nnc1SCC(=O)NC1CCCC1	none
CCCCCCCCCCCCCCCC[N+](C)(C)CC	MrgX1 antag -5.26
COC(=O)c1cnn(-c2ccccc2)c1-n1cccc1C=O	none
Fc1cnc(N/N=C/c2ccc(-c3ccc(Br)cc3)o2)nc1N1CCOCC1	RGS4 act -7.81
CSCCC(=O)N(C)CC1CCCN(CCc2cccc(C(F)(F)F)c2)C1 (configuration not stated)	none
O=C(c1cccs1)c1no[n+]([O-])c1C(=O)c1cccs1	RGS4 act -7, MrgX1 ag 99
C=CCSc1nc2ccccc2n1C(=O)/C=C/c1cc(OC)c(OC)c(OC)c1	none
O=C(CCC(=O)N1CCN(Cc2ccccc2)CC1)Nc1nnc(C2CCCCC2)s1	none
CCCc1cc(C(=O)Nc2cc(OC)ccc2OC)cs1	none
CCOC(=O)c1c(NC(=O)COC(=O)c2nccnc2N)sc(C(=O)N(C)C)c1C	none
CCc1ccc2nc(N(CCCN(C)C)C(=O)c3ccc(S(=O)(=O)N4CCCC4)cc3)sc2c1	RGS4 act -11
Cc1c(NS(=O)(=O)c2cccc(C(=O)NCc3ccc(Cl)cc3)c2)c(=O)n(-c2ccccc2)n1C	MrgX1 antag -5.97
COc1cc(/C=C(\NC(=O)c2ccccc2)C(=O)Nc2nccs2)ccc1OC(C)=O	none
CCc1ccc2nc(N(CCCN(C)C)C(=O)c3ccc(C(=O)c4ccccc4)cc3)sc2c1	RGS4 act -8.1
COC(=O)[C@@]1(Cc2ccc(OC)cc2)[C@H]2c3cc(C(=O)N4CCCC4)n(Cc4c(CO)[nH]cc(C)c4=O)c3C[C@H]2CN1C(=O)c1ccccc1	MrgX1 antag -5.6

Screening results (PubChem)
